The values that follow come from ChEMBL document CHEMBL3228030, “Bicyclic pyrazolines, potential central nervous system depressants and antiinflammatory agents” (J Med Chem, 1979).

What is called inhibition in vivo is the share of the control response that was lost under treatment. What is called LD50 is the dose at which mortality reaches 50%. Read a high LD50 as a less toxic substance.

Activity calls are given as the source filed them. The calls are words filed in the database; no cut-off is given here.

The test system of the first data set is Rattus norvegicus. Kind of data set: Antiinflammatory activity in Sprague-Dawley rat assessed as inhibition of carrageenan-induced paw edema at 150 mg/kg, po after 3 hrs. It counts as functional.
Conditions: not given
In outline:
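Given by mouth in 1 mL water or 1% aqueous sodium carboxymethylcellulose to adult Charles River Sprague-Dawley rats (seven per group), 2 h before a footpad injection of 0.05 mL 1% carrageenan in pyrogen-free saline. After 3 h, rats were killed and paws removed and weighed, with the contralateral paw as control. Read-out was percent inhibition of edema.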
As for `CN1C/C(=C\c2ccc(Cl)cc2)C2=NN(C)C(c3ccc(Cl)cc3)C2C1.Cl` (configuration not stated), the inhibition in vivo at 150 mg/kg turned out to be 17%. As for `CCCCC1C(=O)N(c2ccccc2)N(c2ccccc2)C1=O` [PHENYLBUTAZONE], the inhibition in vivo at 150 mg/kg amounted to 51%.

`CCCCN1N=C2/C(=C/c3ccccc3)CN(C)CC2C1c1ccccc1.Cl` (configuration not stated): the inhibition in vivo at 150 mg/kg amounted to 26%. Same read-out and setting: for `CCCN1N=C2/C(=C/c3ccccc3)CN(C)CC2C1c1ccccc1.O=P(O)(O)O` (configuration not stated) the value was 47%. Consider `CN1N=C2/C(=C/c3ccccc3)CN(Cc3ccccc3)CC2C1c1ccccc1.Cl` (configuration not stated), for which the inhibition in vivo at 150 mg/kg turned out to be 0%. As for `CN1C/C(=C\c2ccccc2)C2=NN(CCO)C(c3ccccc3)C2C1.Cl` (configuration not stated), the inhibition in vivo at 150 mg/kg came to 41%. Still for that read-out and setting: for `C(=C1\CCCC2C1=NN(CCCN1CCOCC1)C2c1ccccc1)/c1ccccc1.Cl` (configuration not stated) the value was 30%. Still for that read-out and setting: as for `COc1ccc(/C=C2\CN(C)CC3C2=NN(C)C3c2ccc(OC)cc2)cc1.Cl` (configuration not stated), the figure is 29%. Still for that read-out and setting: as for `CN1N=C2/C(=C/c3ccccc3)CN(CCc3ccccc3)CC2C1c1ccccc1.Cl` (configuration not stated), the figure is 32%. For `CN1C/C(=C\c2ccccc2)C2=NN(CC(F)(F)F)C(c3ccccc3)C2C1.Cl` (configuration not stated), the inhibition in vivo at 150 mg/kg was found to be 27%. Consider `CN1C/C(=C\c2ccccc2)C2=NN(C)[C@@H](c3ccccc3)[C@@H]2C1.Cl`, for which the inhibition in vivo at 150 mg/kg is 22%.

Another data set concerns Rattus norvegicus. Kind of data set: Toxicity in rat at 100 mg/kg, ip. It counts as organism-based. The arrangement: dose 100 mg/kg, route intraperitoneal. The settings on record: in vivo.
For the compound `CN(C)CCN1N=C2/C(=C/c3ccccc3)CN(C)CC2C1c1ccccc1.Cl` (configuration not stated), the Activity result is “Toxic”.

A further data set has as its system Rattus norvegicus. Put plainly: Toxicity in Sprague-Dawley rat assessed as induction of ulcer at 150 to 600 mg/kg, po after 6 hrs. It counts as organism-based. The arrangement: dose 150-600 mg/kg, route oral. The conditions noted are these: in vivo. Summed up: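 Male Sprague-Dawley rats were kept without food pellets, with free access to water containing 5% dextrose, for 48 h. The compound, dissolved or suspended in water, was then given by gavage at 150, 300 and 600 mg/kg, eight rats per dose.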
Consider `CCCCC1C(=O)N(c2ccccc2)N(c2ccccc2)C1=O` [PHENYLBUTAZONE], for which the Activity result was “Non-toxic”. Still for that read-out and setting: as for `CCCN1N=C2/C(=C/c3ccccc3)CN(C)CC2C1c1ccccc1.O=P(O)(O)O` (configuration not stated), the entry is “Non-toxic”.

The test system of another data set is Rattus norvegicus. Put plainly: Central nervous system activity in ip dosed rat assessed as induction of depressant.
Conditions: not given
The data set is classed as functional. In outline: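 Young adult female rats received 5% solutions or dispersions (two drops Tween 80) in water at 200, 100 and 50 mg/kg. Compounds active at 50 mg/kg were also given at 25 and 12.5 mg/kg. The ED value was the lowest dose that decreased motor activity in 2/2 rats.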
Take `CN1C/C(=C\c2ccc(Cl)cc2)C2=NN(C)C(c3ccc(Cl)cc3)C2C1.Cl` (configuration not stated): the ED is >200 mg/kg.

Turning to `CCCC(C)(COC(N)=O)COC(N)=O` [MEPROBAMATE], the ED was determined as 50 mg/kg.

Regarding `CC(=O)N1N=C2/C(=C/c3ccccc3)CN(C)CC2C1c1ccccc1.Cl` (configuration not stated), the ED is 200 mg/kg. On the same count and under the same terms, for `CCN1N=C2/C(=C/c3ccccc3)CN(C)CC2C1c1ccccc1.Cl` (configuration not stated) the value was >200 mg/kg; for `CN(C)CCN1N=C2/C(=C/c3ccccc3)CN(C)CC2C1c1ccccc1.Cl` (configuration not stated), 25 mg/kg.

As for `CN1C/C(=C\c2ccccc2Cl)C2=NN(C)C(c3ccccc3Cl)C2C1.Cl` (configuration not stated), the ED was >200 mg/kg.

As to `CN1N=C2/C(=C\c3ccccc3)CCCC2C1c1ccccc1` (configuration not stated), the ED is >200 mg/kg. As for `CCCCN1N=C2/C(=C/c3ccccc3)CN(C)CC2C1c1ccccc1.Cl` (configuration not stated), the ED is >200 mg/kg. As to `CC(=O)N1C/C(=C\c2ccccc2)C2=NN(C)C(c3ccccc3)C2C1` (configuration not stated), the ED worked out at 100 mg/kg.

For `CCCN1N=C2/C(=C/c3ccccc3)CN(C)CC2C1c1ccccc1.O=P(O)(O)O` (configuration not stated), the ED stood at 100 mg/kg. On the same count and under the same terms, as for `CN(C)CCCN1N=C2/C(=C/c3ccccc3)CN(C)CC2C1c1ccccc1.Cl` (configuration not stated), the figure is 100 mg/kg; as for `CN1N=C2/C(=C/c3ccccc3)CN(C(=N)N)CC2C1c1ccccc1.Cl` (configuration not stated), 200 mg/kg. Same read-out and setting: as for `CC(=O)CCN1C/C(=C\c2ccccc2)C2=NN(C)C(c3ccccc3)C2C1.Cl` (configuration not stated), the figure is >200 mg/kg; as for `CN(C)CCCN1N=C2/C(=C/c3ccccc3)CN(CCc3ccccc3)CC2C1c1ccccc1.O=C(O)/C=C\C(=O)O` (configuration not stated), >200 mg/kg; as for `CCCCN1C/C(=C\c2ccccc2)C2=NN(C)C(c3ccccc3)C2C1.Cl` (configuration not stated), 100 mg/kg. The same measure, in the same setting: as for `CN1N=C2/C(=C/c3ccccc3)CN(Cc3ccccc3)CC2C1c1ccccc1.Cl` (configuration not stated), the figure is 100 mg/kg. For the compound `CCN(CC)CCCN1N=C2/C(=C\c3ccccc3)CCCC2C1c1ccccc1.O=C(O)/C=C\C(=O)O` (configuration not stated), the ED came to 100 mg/kg. On the same count and under the same terms, for `CN1C/C(=C\c2ccccc2)C2=NN(CCCc3ccccc3)C(c3ccccc3)C2C1.Cl` (configuration not stated) the value was >200 mg/kg; for `CN1C/C(=C\c2ccccc2)C2=NN(CCO)C(c3ccccc3)C2C1.Cl` (configuration not stated), 200 mg/kg.

Take `CN1CCN(CCCN2N=C3/C(=C\c4ccccc4)CCCC3C2c2ccccc2)CC1.O=C(O)/C=C\C(=O)O` (configuration not stated): the ED stood at 200 mg/kg. The same measure, in the same setting: as for `C(=C1\CCCC2C1=NN(CCCN1CCOCC1)C2c1ccccc1)/c1ccccc1.Cl` (configuration not stated), the figure is 100 mg/kg; as for `CN1C/C(=C\c2ccccc2)C2=NNC(c3ccccc3)C2C1.Cl` (configuration not stated), 50 mg/kg. The same measure, in the same setting: as for `COc1ccc(/C=C2\CN(C)CC3C2=NN(C)C3c2ccc(OC)cc2)cc1.Cl` (configuration not stated), the figure is >200 mg/kg; as for `CN(C)CCCN1N=C2/C(=C\c3ccccc3)CCCC2C1c1ccccc1.O=C(O)C(=O)O` (configuration not stated), 50 mg/kg. Still for that read-out and setting: for `CN1N=C2/C(=C/c3ccccc3)CN(CCc3ccccc3)CC2C1c1ccccc1.Cl` (configuration not stated) the value was 100 mg/kg; for `CCC(=O)N1C/C(=C\c2ccccc2)C2=NN(C)C(c3ccccc3)C2C1` (configuration not stated), 200 mg/kg; for `CN1N=C2/C(=C/c3ccccc3)CN(C(N)=O)CC2C1c1ccccc1` (configuration not stated), >200 mg/kg. `CN1C/C(=C\c2cccc(Cl)c2)C2=NN(C)C(c3cccc(Cl)c3)C2C1.Cl` (configuration not stated): the ED was >200 mg/kg. The same measure, in the same setting: for `CCN1C/C(=C\c2ccccc2)C2=NN(C)C(c3ccccc3)C2C1.Cl` (configuration not stated) the value was 200 mg/kg; for `CN1C/C(=C\c2ccccc2)C2=NN(CC(F)(F)F)C(c3ccccc3)C2C1.Cl` (configuration not stated), 100 mg/kg. The same measure, in the same setting: as for `CNC(=O)N1C/C(=C\c2ccccc2)C2=NN(C)C(c3ccccc3)C2C1.Cl` (configuration not stated), the figure is >200 mg/kg. Still for that read-out and setting: for `CN1N=C2/C(=C/c3ccccc3)CNCC2C1c1ccccc1.Cl` (configuration not stated) the value was 12.5 mg/kg.

As to `C(=C1\CCCC2C1=NN(CCCN1CCCCC1)C2c1ccccc1)/c1ccccc1.O=C(O)/C=C\C(=O)O` (configuration not stated), the ED stood at 200 mg/kg. Still for that read-out and setting: as for `CN1C/C(=C\c2ccccc2)C2=NN(C)[C@@H](c3ccccc3)[C@@H]2C1.Cl`, the figure is 50 mg/kg; as for `CN(C)CCN1N=C2/C(=C\c3ccccc3)CCCC2C1c1ccccc1.O=C(O)/C=C\C(=O)O` (configuration not stated), 100 mg/kg.

The next data set deals with Rattus norvegicus. Put plainly: Central nervous system activity in rat assessed as induction of depressant at 100 mg/kg, po.
Conditions: not given
The arrangement: dose 100 mg/kg. The data set is classed as functional, organism-based.
Take `CN1N=C2/C(=C/c3ccccc3)CNCC2C1c1ccccc1.Cl` (configuration not stated): the result was Active.

Test system in the next data set: not listed separately
Put plainly: Toxicity in po dosed Sprague-Dawley rat. It counts as organism-based. The conditions noted are these: in vivo.
`CCCCC1C(=O)N(c2ccccc2)N(c2ccccc2)C1=O` [PHENYLBUTAZONE] registered an LD50 of 1200 mg/kg. Still for that read-out and setting: for `CCCN1N=C2/C(=C/c3ccccc3)CN(C)CC2C1c1ccccc1.O=P(O)(O)O` (configuration not stated) the value was 5400 mg/kg.
